Measurements taken from ChEMBL document CHEMBL4028903 (J Med Chem, 2017).
Active and inactive are the calls of the source. No cut-off for these calls is given here.

Assays:
[1] = Cmax in Sprague-Dawley rat at 0.03 mg/kg, po qd administered via gavage measured on day 11 by LC-MS/MS analysis; assay type: ADME, organism-based; parameters: dose 0.03 mg/kg, route oral; details: in vivo
[2] = Volume of distribution at steady state in dog at 0.5 mg/kg, iv or 2 mg/kg, po administered via gavage by LC-MS/MS analysis; assay type: ADME, organism-based, Canis lupus familiaris; details: in vivo, read-out: Vdss
Summary of the method: (§1)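 IV dosing used a solution in 75% PEG300:25% D5W for mouse and rat, and a solution in 20% PEG300, 5% solutol, 75% carbonate buffer pH 8 for dog. PO dosing used a suspension in 0.5% methylcellulose, 0.5% Tween80, 99% water for all three species.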

[3] = target: T1, G-protein coupled bile acid receptor 1 (Homo sapiens, UniProt Q8TDU6); experiment: Agonist activity at human TGR5
T1 sequence (Q8TDU6 whole entry): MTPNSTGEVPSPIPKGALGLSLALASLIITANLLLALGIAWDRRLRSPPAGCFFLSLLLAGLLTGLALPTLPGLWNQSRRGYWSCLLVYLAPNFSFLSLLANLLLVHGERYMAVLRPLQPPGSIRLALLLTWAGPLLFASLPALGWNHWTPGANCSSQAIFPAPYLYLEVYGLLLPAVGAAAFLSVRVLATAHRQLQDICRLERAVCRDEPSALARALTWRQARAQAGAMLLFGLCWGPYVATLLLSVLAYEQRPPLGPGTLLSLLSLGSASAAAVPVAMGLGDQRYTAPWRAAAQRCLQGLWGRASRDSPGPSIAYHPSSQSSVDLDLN

[4] = target: T2, Bile acid receptor (Rattus norvegicus) (UniProt Q62735); experiment: Agonist activity at FXR in rat primary hepatocytes assessed as induction of BSEP mRNA level after 24 hrs by qPCR analysis; assay type: cell-based
T2 sequence (whole entry): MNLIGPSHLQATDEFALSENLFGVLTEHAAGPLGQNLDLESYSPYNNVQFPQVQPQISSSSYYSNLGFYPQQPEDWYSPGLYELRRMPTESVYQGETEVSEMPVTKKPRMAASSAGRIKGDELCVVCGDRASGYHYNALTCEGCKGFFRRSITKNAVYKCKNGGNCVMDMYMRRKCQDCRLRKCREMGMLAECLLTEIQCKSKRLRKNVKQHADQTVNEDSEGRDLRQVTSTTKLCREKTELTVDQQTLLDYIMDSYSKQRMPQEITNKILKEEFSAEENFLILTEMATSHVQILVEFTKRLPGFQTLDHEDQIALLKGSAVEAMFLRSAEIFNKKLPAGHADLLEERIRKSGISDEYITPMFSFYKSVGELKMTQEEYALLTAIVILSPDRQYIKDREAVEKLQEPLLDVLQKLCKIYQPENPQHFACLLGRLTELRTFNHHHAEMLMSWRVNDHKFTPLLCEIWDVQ

[5] = Cmax in rat at 1 mg/kg, po administered via gavage by LC-MS/MS analysis; assay type: ADME, organism-based; parameters: dose 1 mg/kg, route oral; details: in vivo
Summary of the method: (§2)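 Single oral dose given as a suspension in 0.5% methylcellulose, 0.5% Tween80 and 99% water. Doses were 10 mg/kg in mouse, 1 mg/kg in rat and 2 mg/kg in dog.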

Rattus norvegicus [6] = experiment: In vivo agonist activity at FXR in Sprague-Dawley rat assessed as induction of SHP mRNA level in liver at 0.01 mg/kg, po qd for 14 days measured 7 hrs post last dose on day 14 by qPCR analysis; assay type: functional, organism-based
Rattus norvegicus [7] = experiment: Drug metabolism in rat assessed as glycine conjugated metabolite formation at 3 mg/kg, iv or 1 mg/kg, po administered via gavage by LC-MS/MS analysis; assay type: ADME, organism-based; details: in vivo
[8] = Drug uptake in Sprague-Dawley rat plasma at 0.003 mg/kg, po qd administered via gavage measured 1 hr post last dose on day 14 by LC-MS/MS analysis; assay type: ADME, organism-based
[9] = AUC in mouse at 10 mg/kg, po administered via gavage by LC-MS/MS analysis; assay type: ADME, organism-based; details: in vivo; summary of the method: as §2
[10] = Cmax in mouse at 10 mg/kg, po administered via gavage by LC-MS/MS analysis; assay type: ADME, organism-based; parameters: dose 10 mg/kg, route oral; details: in vivo; summary of the method: as §2
[11] = AUC (0 to 24 hrs) in Sprague-Dawley rat at 0.01 mg/kg, po qd administered via gavage measured on day 11 by LC-MS/MS analysis; assay type: ADME, organism-based; parameters: dose 0.01 mg/kg, time < 24 hr, route oral; details: in vivo
[12] = Drug uptake in Sprague-Dawley rat plasma at 3 mg/kg, po qd administered via gavage measured 7 hrs post last dose on day 14 by LC-MS/MS analysis; assay type: ADME, organism-based
[13] = Drug uptake in Sprague-Dawley rat plasma at 0.003 mg/kg, po qd administered via gavage measured 7 hrs post last dose on day 14 by LC-MS/MS analysis; assay type: ADME, organism-based
[14] = Cmax in rat at 10 mg/kg, po administered via gavage by LC-MS/MS analysis; assay type: ADME, organism-based; parameters: dose 10 mg/kg, route oral; details: in vivo
Summary of the method: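 Rats were dosed IV as a solution in 75% PEG300:25% D5W, or orally as a suspension in 0.5% methylcellulose, 0.5% Tween80 and 99% water.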

[15] = Drug uptake in Sprague-Dawley rat liver at 3 mg/kg, po qd administered via gavage measured 1 hr post last dose on day 14 by LC-MS/MS analysis; assay type: ADME, organism-based; details: read-out: Drug uptake
Summary of the method: (§3)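 Drug concentration in liver was quantified from tissue homogenates, so these are total levels. Unbound liver concentration was not determined.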

[16] = AUC (0 to 24 hrs) in Sprague-Dawley rat at 0.03 mg/kg, po qd administered via gavage measured on day 11 by LC-MS/MS analysis; assay type: ADME, organism-based; parameters: time < 24 hr, dose 0.03 mg/kg, route oral; details: in vivo
Rattus norvegicus [17] = experiment: In vivo agonist activity at FXR in po dosed Sprague-Dawley rat assessed as induction of BSEP mRNA level in liver administered as single dose after 7 hrs post dose by qPCR analysis; assay type: functional, organism-based
[18] = Cmax in Sprague-Dawley rat at 0.03 mg/kg, po qd administered via gavage measured on day 1 by LC-MS/MS analysis; assay type: ADME, organism-based; parameters: dose 0.03 mg/kg, route oral; details: in vivo
[19] = AUC in rat at 1 mg/kg, po administered via gavage by LC-MS/MS analysis; assay type: ADME, organism-based; details: in vivo; summary of the method: as §2
Rattus norvegicus [20] = experiment: In vivo agonist activity at FXR in po dosed Sprague-Dawley rat assessed as induction of SHP mRNA level in liver administered as single dose after 7 hrs post dose by qPCR analysis; assay type: functional, organism-based
[21] = Oral bioavailability in rat at 1 mg/kg administered via gavage by LC-MS/MS analysis; assay type: ADME, organism-based; details: in vivo; summary of the method: as §1
[22] = AUC (0 to 24 hrs) in Sprague-Dawley rat at 0.3 mg/kg, po qd administered via gavage measured on day 1 by LC-MS/MS analysis; assay type: ADME, organism-based; parameters: dose 0.3 mg/kg, time < 24 hr, route oral; details: in vivo
Rattus norvegicus [23] = experiment: Dose normalized AUC (0 to 24 hrs) in Sprague-Dawley rat at 1 mg/kg, po qd administered via gavage measured on day 11 by LC-MS/MS analysis; assay type: ADME, organism-based; details: in vivo
[24] = Drug uptake in Sprague-Dawley rat liver at 3 mg/kg, po qd administered via gavage measured 7 hrs post last dose on day 14 by LC-MS/MS analysis; assay type: ADME, organism-based; details: read-out: Drug uptake; summary of the method: as §3
[25] = Drug uptake in Sprague-Dawley rat liver at 0.003 mg/kg, po qd administered via gavage measured 7 hrs post last dose on day 14 by LC-MS/MS analysis; assay type: ADME, organism-based; details: read-out: Drug uptake; summary of the method: as §3
[26] = Drug uptake in Sprague-Dawley rat plasma at 0.01 mg/kg, po qd administered via gavage measured 1 hr post last dose on day 14 by LC-MS/MS analysis; assay type: ADME, organism-based

O=C(O)c1cc(F)c2nc(N3C4CCC3CC(OCc3c(-c5ccccc5OC(F)(F)F)noc3C3CC3)C4)sc2c1 (stereo unspecified)
Cmax [1]: 1.9 nM | Vd [2]: 0.46 L/kg | EC50 [3]: > 10 µM | Activity [4]: Dose-dependent effect | Cmax [5]: 53 nM | Activity (Rattus norvegicus [6]): Active | Drug metabolism (Rattus norvegicus [7]): Metabolite_Notdetected | concentration at 1 h [8]: 0.2 nM | AUC [9]: 4.79 µM·h | Cmax [10]: 1190 nM | AUC at 24 h [11]: 0.005 µM·h | concentration at 7 h [12]: 115 nM | concentration at 7 h [13]: 0.12 nM | Cmax [14]: 2280 nM | concentration at 1 h [15]: 872 nM | AUC at 24 h [16]: 0.02 µM·h | Activity (Rattus norvegicus [17]): Dose-dependent effect | Cmax [18]: 1.5 nM | AUC [19]: 0.307 µM·h | Activity (Rattus norvegicus [20]): Dose-dependent effect | bioavailability [21]: 10% | AUC(0-t) at 24 h [22]: 0.117 µM·h | AUC/dose (Rattus norvegicus [23]): 562 nM·h | concentration at 7 h [24]: 640 nM | concentration at 7 h [25]: 2.3 nM | concentration at 1 h [26]: 0.37 nM
